In ChEMBL document CHEMBL1143701, “O2-acetoxymethyl-protected diazeniumdiolate-based NSAIDs (NONO-NSAIDs): synthesis, nitric oxide release, and biological evaluation studies” (Bioorg Med Chem, 2007):

Assays:
[1] = Effect on nitric oxide release in presence of porcine liver esterase per mole using sievers […]; format: functional
Procedure, shortened: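 Porcine liver esterase (10 μL of suspension in 3.2 M ammonium sulfate) in 3 mL phosphate buffer pH 8.0; 10 μL of 46 or 77 mM DMSO stock injected; NO carried by nitrogen purge to chemiluminescence analyzer, quantified against calibration curve; time to 100% theoretical NO read graphically.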

[2] = Effect on nitric oxide release in pH 7.4 PBS buffer using sievers […]; format: functional
Procedure, shortened: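 Prodrug in DMSO (46 or 77 mM stock), 10 μL injected into 3 mL deoxygenated phosphate buffer pH 7.4 at 37 °C in sealed cell; NO swept by nitrogen purge to chemiluminescence analyzer calibrated with NO/He standards; mol NO/mol compound from integrated peak area; time to ~50% of theoretical NO read graphically.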

[3] = tested on: Rattus norvegicus; test: Gastric damage production in rat assessed as gastric ulcer index at 1.38 mmol/kg, po after 6 hrs; format: functional, Stomach
Procedure, shortened: (§1)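 Rats fasted 24 h (water allowed), given single oral dose suspended in 1.7 mL 1% methylcellulose; vehicle controls. Killed 6 h later by CO2; stomachs opened along greater curvature and ulcer lengths scored under magnifier. Ulcer index = total ulcer length (mm) summed over stomachs divided by animals (n = 4); mean ± SEM.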

[4] = tested on: Rattus norvegicus; test: Antiinflammatory activity against carrageenan-induced rat paw edema in orally dosed rat after 3 hrs; format: functional; conditions: po, read-out: ID50 (the source's name)
[5] = biological target: T1, Prostaglandin G/H synthase 1 (Ovis aries, UniProt P05979); test: Inhibition of ovine COX1 by enzyme immuno assay
T1 sequence (P05979 whole entry): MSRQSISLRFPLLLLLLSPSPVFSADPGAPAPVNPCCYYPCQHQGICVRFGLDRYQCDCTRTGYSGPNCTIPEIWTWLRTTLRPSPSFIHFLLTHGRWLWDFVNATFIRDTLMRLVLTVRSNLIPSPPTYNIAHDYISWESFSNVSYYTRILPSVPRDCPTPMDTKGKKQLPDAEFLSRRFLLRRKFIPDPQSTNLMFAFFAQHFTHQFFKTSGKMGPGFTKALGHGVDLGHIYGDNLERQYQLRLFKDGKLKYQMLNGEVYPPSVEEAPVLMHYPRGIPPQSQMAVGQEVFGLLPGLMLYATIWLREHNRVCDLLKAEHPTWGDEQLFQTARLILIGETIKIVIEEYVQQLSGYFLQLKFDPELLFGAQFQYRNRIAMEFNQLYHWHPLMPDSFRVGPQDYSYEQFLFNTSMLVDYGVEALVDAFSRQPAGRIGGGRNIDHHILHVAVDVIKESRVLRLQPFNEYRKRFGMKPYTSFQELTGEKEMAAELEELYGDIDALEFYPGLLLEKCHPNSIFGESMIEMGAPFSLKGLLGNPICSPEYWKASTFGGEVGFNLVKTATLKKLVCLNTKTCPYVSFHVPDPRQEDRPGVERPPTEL

[6] = tested on: Rattus norvegicus; test: Gastric damage production in rat assessed as gastric ulcer index at 1.21 mmol/kg, po after 6 hrs; format: functional, Stomach; procedure, shortened: as §1
[7] = tested on: Rattus norvegicus; test: Gastric damage production in rat assessed as gastric ulcer index at 0.08 mmol/kg, po after 6 hrs; format: functional, Stomach; procedure, shortened: as §1

SMILES	Activity [1]	IC50 [5]	Activity [2]	Activity [3]	ED50 [4]	Activity [6]	Activity [7]
CC(=O)Oc1ccccc1C(=O)O [ASPIRIN]	–	–	–	57.4	714 µmol/kg	–	–
CC(C)Cc1ccc(C(C)C(=O)O)cc1 (configuration not stated) [IBUPROFEN]	–	–	–	–	327 µmol/kg	45.8	–
COc1ccc2c(c1)c(CC(=O)O)c(C)n2C(=O)c1ccc(Cl)cc1 [INDOMETHACIN]	–	–	–	–	11.7 µmol/kg	–	–

Second part, led by results:

Activity [1]	IC50 [5]	SMILES	Activity [2]	Activity [3]	ED50 [4]	Activity [6]	Activity [7]
2 mol/mol	–	CC(=O)OCO/N=[N+](\[O-])N(C)CCO	1 mol/mol	–	–	–	–
2 mol/mol	> 100 µM	CC(=O)OCO/N=[N+](\[O-])N(C)CCOC(=O)c1ccccc1OC(C)=O	1 mol/mol	0.84	553 µmol/kg	–	–
2 mol/mol	> 100 µM	CC(=O)OCO/N=[N+](\[O-])N(C)CCOC(=O)C(C)c1ccc(CC(C)C)cc1 (configuration not stated)	1.1 mol/mol	–	175 µmol/kg	0	–
2 mol/mol	> 100 µM	COc1ccc2c(c1)c(CC(=O)OCCN(C)/[N+]([O-])=N/OCOC(C)=O)c(C)n2C(=O)c1ccc(Cl)cc1	0.9 mol/mol	–	20.3 µmol/kg	–	1.3
